# Experimental data: ChEMBL document CHEMBL5625176, “Immunosuppressive effects of new thiophene-based KV1.3 inhibitors” (Eur J Med Chem, 2023)
# Activity calls are given as the source filed them. No cut-off for these calls is given here.
# Tests used:
# [1] = molecular target: T1, Potassium voltage-gated channel subfamily A member 3 (Homo sapiens, UniProt P22001); assay: Inhibition of human Kv1.3 expressed in Xenopus laevis Oocyte cells at 10 uM by manual patch clamp method relative to control; type: cell-based
# Method in brief: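 Human Kv1.3 cRNA injected into defolliculated Xenopus oocytes. Two-electrode voltage clamp 1–4 days later at 18–22 °C in ND96 (pH 7.5). Currents evoked by 1 s depolarizations, with inhibition read at the 0 mV step. Compounds from DMSO stock at ≤0.5% DMSO, either single 10 μM or rising concentrations fitted with the Hill equation for IC50.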
# [2] = molecular target: T1, Potassium voltage-gated channel subfamily A member 3; assay: Inhibition of human Kv1.3 expressed in mouse LTK- cells by manual patch clamp electrophysiological recording; type: cell-based
# Method in brief: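 Mouse Ltk⁻ fibroblasts in DMEM/10% horse serum transiently transfected with hKv1.3 plasmid plus eGFP marker, and recorded 24 h later. Whole-cell patch clamp at 20–23 °C. Compounds diluted from DMSO stocks with final DMSO ≤0.1%, with 0.1% DMSO as vehicle control. Normalized current plotted against concentration and fitted with the Hill equation for IC50; mean ± SEM, n = cells.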
# [3] = molecular target: T1, Potassium voltage-gated channel subfamily A member 3; assay: Inhibition of Kv1.3 (unknown origin) expressed in human PBMC derived PHA-activated T-lymphocyte cells assessed as reduction in total outward potassium current at 5 uM by patch clamp electrophysiology method; type: cell-based
# Method in brief: (§1)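 Whole-cell recording on PBMC stimulated 5 days with PHA-L (240 ng/mL); about 90% of cells CD3⁺. Large cells chosen; cells with currents ≤500–600 pA discarded. Bath in mM: 130 NaCl, 5 KCl, 2 CaCl₂, 2 MgCl₂, 10 HEPES, 5 glucose, pH 7.4; pipette KF-based with 11 EGTA, pH 7.2. Leak-subtracted two-step outward K⁺ current. Single concentration 5 μM, or 0.05 nM–50 μM for curves; peak normalized to control.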
# [4] = molecular target: hERG (KCNH2) (Homo sapiens, UniProt Q12809); assay: Inhibition of hERG overexpressed in HEK293 cells at 5 uM relative to control; type: toxicity, cell-based; details: HEK293 cells overexpressing hERG
# [5] = system: T-cell; assay: Inhibition of anti-CD3 stimulated human T cell proliferation incubated for 15 to 30 mins in presence of IL-2 by 3H-thymidine uptake assay; type: functional, cell-based
# [6] = molecular target: T1, Potassium voltage-gated channel subfamily A member 3; assay: Inhibition of Kv1.3 (unknown origin) expressed in PBMC derived PHA-activated T-lymphocyte cells incubated for 5 days by manual patch clamp method; type: cell-based; method in brief: as §1
# [7] = molecular target: T1, Potassium voltage-gated channel subfamily A member 3; assay: Inhibition of human Kv1.3 expressed in PHA-activated T-lymphocyte cells assessed as outward current at 1 uM incubated for 1 min by patch clamp electrophysiology method (reference value: 769.2 +/- 199.2 pA); type: cell-based
# Method in brief: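 Human PBMCs isolated by Ficoll gradient with red-cell lysis, seeded at 1.5 × 10⁶ cells/mL in RPMI with 10% heat-inactivated serum and 2 mM L-glutamine, then stimulated 5 days with PHA-L 240 ng/mL. Whole-cell patch clamp used a bath of (mM) 130 NaCl, 5 KCl, 10 HEPES, pH 7.4 and a pipette of 140 KF, 11 EGTA, pH 7.2. Large cells were selected, and cells with currents ≤500–600 pA were discarded. Outward current was leak-subtracted and compared to control by paired t-test.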
# [8] = Thermodynamic solubility of the compound at pH 7.4 incubated for 24 hrs under shaking condition by HPLC analysis; type: physicochemical; details: buffer, read-out: Therm_solubility
# Method in brief: (§2)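 Supernatant diluted 1:2 or 1:10 in 0.1% TFA/MeCN 1:1 and quantified by reversed-phase UPLC at 290 nm against a 7-point calibration (1–100 μM). Mean of two independent experiments, in μM.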
# [9] = Aqueous solubility of compound in DMEM; type: physicochemical
# [10] = molecular target: T1, Potassium voltage-gated channel subfamily A member 3; assay: Inhibition of Kv1.3 in human T-lymphocyte by electrophysiology recordings; type: cell-based; method in brief: as §1
# [11] = molecular target: T1, Potassium voltage-gated channel subfamily A member 3; assay: Inhibition of Kv1.3 (unknown origin) expressed in CHO cells incubated for 10 mins by 86Rb+ efflux assay; type: cell-based
# [12] = Aqueous solubility of compound; type: physicochemical; details: buffer; method in brief: as §2
# [13] = molecular target: T1, Potassium voltage-gated channel subfamily A member 3; assay: Inhibition of Kv1.3 (unknown origin) expressed in Xenopus laevis Oocyte cell membrane by Electrophysiology recording; type: cell membranes
# [14] = system: T-cell line; assay: Cytotoxicity against human PBMC derived PHA-activated T-lymphocytes assessed as effect on total cell number at 30 uM incubated for 5 days by bright-field microscopic analysis; type: toxicity, cell-based; details: 120 h, time 5 day
# Method in brief: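 Ficoll-purified PBMC at 1.5 × 10⁶ cells/mL in RPMI/10% heat-inactivated serum/2 mM L-glutamine, stimulated with PHA-L 240 ng/mL and exposed to compounds (30 μM) for 5 days. Cells then counted to give total cell number.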
# [15] = system: T-cell; assay: Induction of cell cycle arrest at G0/G1 phase in human PBMC derived PHA-activated T-lymphocytes assessed as reduction S phase cells at 30 uM measured after 5 days by flow cytometric analysis; type: functional, cell-based; details: time 5.0 day
# Method in brief: (§3)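 PHA-activated PBMC exposed to compounds (30 μM) for 5 days in RPMI/10% heat-inactivated calf serum/2 mM L-glutamine, scraped off and incubated 1 h at 4 °C in the dark. Cell cycle read by flow cytometry and scored as G0/G1 versus cycling (S+G2/M) percentage. Mean ± SD of 3 experiments; unpaired t-test against untreated cells.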
# [16] = system: T-cell; assay: Induction of cell cycle arrest at G0/G1 phase in human PBMC derived PHA-activated T-lymphocytes assessed as reduction G2/M phase cells at 30 uM measured after 5 days by flow cytometric analysis; type: functional, cell-based; details: time 5.0 day; method in brief: as §3
# [17] = system: T-cell; assay: Inhibition of human PBMC derived PHA-activated T-lymphocytes activation assessed as inhibition of colony formation by measuring reduction in colony forming units at 30 uM incubated for 5 days by bright-field microscopic analysis; type: functional, cell-based; details: time 5.0 day
# Method in brief: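 PBMC at 1.5 × 10⁶ cells/mL treated with compounds (30 μM) together with PHA-L (240 ng/mL) for 5 days in RPMI with 10% heat-inactivated bovine calf serum and 2 mM L-glutamine. After medium removal, wells imaged by bright-field microscopy at 2× and colonies (CFU) counted. Mean ± SD of 3 experiments.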
# [18] = system: T-cell line; assay: Cytotoxicity against human PBMC derived PHA-activated T-lymphocytes assessed as effect on cell viability by trypan blue staining based analysis; type: toxicity; details: 30 µM
# Method in brief: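 PBMC purified by Ficoll gradient with red-cell lysis, seeded at 1.5 × 10⁶ cells/mL in RPMI with 10% heat-inactivated serum and 2 mM L-glutamine. Activated with PHA-L 240 ng/mL alongside compounds at 30 μM. Viability of treated versus untreated cells judged by trypan blue staining.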
# [19] = molecular target: T1, Potassium voltage-gated channel subfamily A member 3; assay: Inhibition of Kv1.3 in human PBMC derived PHA-activated T-lymphocytes assessed as reduction in intracellular calcium level at 5 uM incubated for 2 hrs by Fluo-4 Ca2+ based flow cytometric analysis; type: cell-based; details: T-lymphocyte
# Method in brief: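 PBMC activated 5 days with PHA, then given compounds at 5 μM for 2 h. Scraped and loaded with Fluo-4 (2 μM) plus anti-CD3-APC at 37 °C for 1 h, washed, and held 30 min at 37 °C with compound (5 μM) before flow cytometry. Fluo-4 MFI of the CD3⁺ gate, 3 replicates, normalized to untreated control; n = 4.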
# T1 sequence (P22001 whole entry): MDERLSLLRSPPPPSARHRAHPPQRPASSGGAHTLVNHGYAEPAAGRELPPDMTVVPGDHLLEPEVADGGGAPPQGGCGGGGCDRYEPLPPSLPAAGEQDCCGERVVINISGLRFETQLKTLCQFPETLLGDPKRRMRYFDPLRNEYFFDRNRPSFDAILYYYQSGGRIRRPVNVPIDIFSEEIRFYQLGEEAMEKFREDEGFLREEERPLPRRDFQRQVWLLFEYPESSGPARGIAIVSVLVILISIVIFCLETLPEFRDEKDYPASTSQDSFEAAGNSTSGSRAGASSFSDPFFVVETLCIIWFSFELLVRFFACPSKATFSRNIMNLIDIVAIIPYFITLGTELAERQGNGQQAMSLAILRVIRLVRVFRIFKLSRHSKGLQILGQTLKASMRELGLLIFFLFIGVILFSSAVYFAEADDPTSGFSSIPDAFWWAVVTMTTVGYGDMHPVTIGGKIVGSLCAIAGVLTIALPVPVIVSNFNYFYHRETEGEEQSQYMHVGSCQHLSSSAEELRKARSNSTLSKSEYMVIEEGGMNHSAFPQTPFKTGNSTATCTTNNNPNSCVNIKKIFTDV
# Chain of hERG (KCNH2) (Q12809 whole entry): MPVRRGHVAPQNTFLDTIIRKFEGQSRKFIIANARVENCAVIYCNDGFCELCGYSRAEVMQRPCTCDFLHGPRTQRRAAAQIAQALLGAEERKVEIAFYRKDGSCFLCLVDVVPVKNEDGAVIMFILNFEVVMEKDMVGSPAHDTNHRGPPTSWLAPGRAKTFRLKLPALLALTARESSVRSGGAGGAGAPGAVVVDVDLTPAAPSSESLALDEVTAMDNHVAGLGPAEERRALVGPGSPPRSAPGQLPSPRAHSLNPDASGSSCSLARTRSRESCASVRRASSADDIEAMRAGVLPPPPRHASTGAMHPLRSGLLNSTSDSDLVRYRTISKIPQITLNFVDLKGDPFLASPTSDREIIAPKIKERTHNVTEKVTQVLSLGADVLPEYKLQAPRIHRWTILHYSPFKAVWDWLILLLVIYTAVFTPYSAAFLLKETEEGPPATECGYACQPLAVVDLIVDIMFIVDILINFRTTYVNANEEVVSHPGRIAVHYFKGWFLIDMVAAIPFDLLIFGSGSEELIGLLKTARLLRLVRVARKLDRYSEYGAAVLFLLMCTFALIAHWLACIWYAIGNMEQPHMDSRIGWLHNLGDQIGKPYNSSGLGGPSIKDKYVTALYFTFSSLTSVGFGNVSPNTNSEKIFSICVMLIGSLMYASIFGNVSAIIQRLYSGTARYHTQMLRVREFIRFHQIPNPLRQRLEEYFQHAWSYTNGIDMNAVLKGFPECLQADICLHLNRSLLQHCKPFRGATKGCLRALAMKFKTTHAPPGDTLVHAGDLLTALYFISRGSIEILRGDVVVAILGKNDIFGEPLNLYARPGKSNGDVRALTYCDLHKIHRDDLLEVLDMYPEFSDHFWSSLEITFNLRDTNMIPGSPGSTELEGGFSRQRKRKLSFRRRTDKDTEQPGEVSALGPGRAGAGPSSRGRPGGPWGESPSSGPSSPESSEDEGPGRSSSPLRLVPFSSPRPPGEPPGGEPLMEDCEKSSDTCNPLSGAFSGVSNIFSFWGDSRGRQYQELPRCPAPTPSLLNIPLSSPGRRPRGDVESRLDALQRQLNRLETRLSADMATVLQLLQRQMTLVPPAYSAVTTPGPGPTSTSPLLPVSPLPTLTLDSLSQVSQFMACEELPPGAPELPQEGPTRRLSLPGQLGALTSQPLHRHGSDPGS
SMILES,inhibition [1],inhibition [3],other results
COCCCNC(=O)O[C@H]1CC[C@](CNC(=O)c2ccccc2OC)(c2cccs2)CC1,91.6%,Active,IC50 [2]: 850 nM
CNC(=O)O[C@H]1CC[C@@](CNC(=O)c2ccccc2OC)(c2ccsc2)CC1,93%,Active,inhibition at 5 µM [4]: 19%; IC50 [2]: 170 nM
COc1ccc(C)cc1C(=O)NCC1(c2cccs2)CCC(=O)CC1,23.3%,Active,–
CCCNC(=O)O[C@H]1CC[C@@](CNC(=O)c2ccccc2OC)(c2ccccc2)CC1,87.3%,Active,IC50 [5]: 340 nM
C=CCNC(=O)O[C@H]1CC[C@@](CNC(=O)c2ccccc2OC)(c2ccsc2)CC1,36.2%,Active,IC50 [6]: 37.2 nM
Clc1ccccc1C(c1ccccc1)(c1ccccc1)n1cccn1,–,–,Activity [7]: 173 pA
CCCNC(=O)O[C@H]1CC[C@](CNC(=O)c2ccccc2OC)(c2ccsc2)CC1,25.5%,Active,–
COc1ccc(F)cc1C(=O)NC[C@]1(c2cccs2)CC[C@@H](O)CC1,54.9%,Active,–
COc1ccccc1C(=O)NC[C@]1(c2ccsc2)CC[C@@H](O)CC1,78.5%,Active,–
O=C(NC[C@]1(c2cccs2)CC[C@H](O)CC1)c1ccoc1,65.7%,Active,–
COc1ccc(F)cc1C(=O)NC[C@]1(c2cccs2)CC[C@H](O)CC1,66.4%,Active,–
CCCNC(=O)O[C@H]1CC[C@](CNC(=O)c2ccccc2OC)(c2ccccc2)CC1,40.5%,Active,–
COc1ccccc1C(=O)NCC1(c2cccs2)CCC(=O)CC1,95.1%,Active,IC50 [2]: 1130 nM; solubility thermodynamic at 24 h [8]: 210 µM
O=c1ccc2c(OCCCCOc3ccc(O)cc3)c3ccoc3cc2o1,–,–,solubility [9]: 0.6 µM
COc1ccccc1C(=O)NCC1(c2ccccc2)CCC(=O)CC1,87.5%,Active,IC50 [10]: 310 nM; IC50 [5]: 1000 nM; IC50 [11]: 260 nM
O=c1ccc2c(OCCCCOc3ccccc3)c3ccoc3cc2o1,–,–,solubility [12]: < 1000 µg/mL

SMILES,inhibition [1],inhibition [3],other results
COc1ccccc1C(=O)NC[C@]1(c2cccs2)CC[C@@H](O)CC1,38.5%,Active,–
CNC(=O)O[C@H]1CC[C@](CNC(=O)c2ccccc2OC)(c2cccs2)CC1,94.7%,Active,IC50 [2]: 180 nM
COc1ccccc1C(=O)NCC1(c2ccsc2)CCCC1,–,–,IC50 [13]: 17400 nM
CNC(=O)O[C@H]1CC[C@@](CNC(=O)c2ccccc2OC)(c2cccs2)CC1,93.8%,Active,IC50 [2]: 470 nM
COc1ccccc1C(=O)NCC1(c2ccsc2)CCC(=O)CC1,97%,Active,IC50 [2]: 800 nM; solubility thermodynamic at 24 h [8]: 400 µM
O=C1CCC(CNC(=O)c2ccoc2)(c2cccs2)CC1,55.3%,Active,–
COc1ccccc1C(=O)NC[C@]1(c2ccsc2)CC[C@@H](N)CC1,0.65%,Active,–
COCCCNC(=O)O[C@H]1CC[C@](CNC(=O)c2ccccc2OC)(c2ccsc2)CC1,94.5%,Active,IC50 [2]: 670 nM
O=C(NC[C@]1(c2cccs2)CC[C@@H](O)CC1)c1ccoc1,0%,Active,inhibition at 5 µM [4]: 21%
COc1ccc(F)cc1C(=O)NCC1(c2cccs2)CCC(=O)CC1,39.1%,Active,–
CNC(=O)O[C@H]1CC[C@](CNC(=O)c2ccccc2OC)(c2ccsc2)CC1,79.6%,Active,–
COc1cc(C)ccc1C(=O)NCC1(c2cccs2)CCC(=O)CC1,85.6%,Active,–
COc1ccccc1C(=O)NC[C@]1(c2ccsc2)CC[C@H](O)CC1,97.6%,Active,inhibition at 5 µM [4]: 15%; Activity [14]: Non-Toxic; Activity [15]: Active; Activity [16]: Active; IC50 [2]: 450 nM; inhibition [17]: Active; Activity [18]: Non-Toxic; IC50 [6]: 56.8 nM; inhibition [19]: inactive; solubility thermodynamic at 24 h [8]: 72 µM
COc1ccccc1C(=O)NC[C@]1(c2ccsc2)CC[C@H](N)CC1,6.46%,Active,–
COc1ccccc1C(=O)NC[C@]1(c2cccs2)CC[C@H](O)CC1,90.9%,Active,IC50 [2]: 250 nM
